Reference: publication PMC3085808 (Nutrition Research and Practice, 2011)

Key:
[1] = tested on: EAhy926 cells; test: Nitric oxide; assay type: cell-based, human; conditions: 24 h, P < 0.05
Outline: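 EAhy926 cells at 1.5 × 10^5 cells/well were treated 24 h with a range of test compound concentrations in 0.1% DMSO, with 0.1% DMSO as control. Supernatant nitrite: supernatant mixed 1:1 with Griess reagent (0.1% N-(1-naphthyl)-ethylenediamine, 1% sulfanilamide in 5% phosphoric acid), 10 min at room temperature, A550 against a sodium nitrite standard curve. Mean ± SD of three determinations; one-way ANOVA with Duncan's test, P < 0.05.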

[2] = tested on: glycosidases from the viscera of the turban shell Turbo cornutus; conditions: cited from earlier work
[3] = target: T1, angiotensin I-converting enzyme (ACE) (Oryctolagus cuniculus, UniProt P12822); test: ACE inhibition pattern by Lineweaver-Burk plots; assay type: biochemical; conditions: substrate HHL
T1 sequence (P12822 34-1310): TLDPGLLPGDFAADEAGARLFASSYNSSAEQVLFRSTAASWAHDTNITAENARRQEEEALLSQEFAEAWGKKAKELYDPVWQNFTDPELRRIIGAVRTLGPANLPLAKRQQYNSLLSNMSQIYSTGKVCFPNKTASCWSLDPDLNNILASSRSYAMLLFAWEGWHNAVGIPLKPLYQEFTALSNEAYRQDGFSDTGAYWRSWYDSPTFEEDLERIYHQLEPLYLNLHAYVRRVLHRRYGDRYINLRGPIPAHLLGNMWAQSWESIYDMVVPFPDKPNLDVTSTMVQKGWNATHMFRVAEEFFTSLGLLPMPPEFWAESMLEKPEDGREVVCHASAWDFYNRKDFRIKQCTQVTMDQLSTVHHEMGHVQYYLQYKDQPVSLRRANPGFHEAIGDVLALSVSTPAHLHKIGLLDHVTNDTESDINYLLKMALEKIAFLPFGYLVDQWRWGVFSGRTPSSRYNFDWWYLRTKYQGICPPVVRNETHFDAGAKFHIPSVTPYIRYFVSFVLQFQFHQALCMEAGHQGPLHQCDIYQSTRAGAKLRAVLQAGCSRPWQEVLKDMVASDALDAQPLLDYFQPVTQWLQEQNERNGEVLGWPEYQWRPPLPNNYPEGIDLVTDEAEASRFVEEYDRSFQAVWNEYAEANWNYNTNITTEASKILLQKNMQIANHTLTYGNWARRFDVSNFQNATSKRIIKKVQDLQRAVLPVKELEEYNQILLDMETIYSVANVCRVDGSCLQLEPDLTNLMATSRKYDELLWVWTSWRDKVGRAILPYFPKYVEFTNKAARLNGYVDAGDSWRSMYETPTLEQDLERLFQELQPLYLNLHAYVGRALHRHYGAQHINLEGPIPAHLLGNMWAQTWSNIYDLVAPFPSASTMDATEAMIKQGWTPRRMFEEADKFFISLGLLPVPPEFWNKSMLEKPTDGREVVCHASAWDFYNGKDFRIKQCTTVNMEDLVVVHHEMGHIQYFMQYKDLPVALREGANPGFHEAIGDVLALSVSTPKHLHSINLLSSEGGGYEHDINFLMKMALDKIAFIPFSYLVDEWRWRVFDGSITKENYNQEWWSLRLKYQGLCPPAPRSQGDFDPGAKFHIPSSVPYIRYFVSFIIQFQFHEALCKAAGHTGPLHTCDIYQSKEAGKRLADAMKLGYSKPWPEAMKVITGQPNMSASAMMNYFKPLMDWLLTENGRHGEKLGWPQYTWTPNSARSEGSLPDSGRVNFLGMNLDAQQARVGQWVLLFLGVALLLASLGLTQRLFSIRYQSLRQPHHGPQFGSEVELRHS
Outline: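 ACE kept constant while test compound (in 0.1% DMSO) and HHL substrate were both varied. Enzyme and compound were pre-incubated 10 min at 37℃, then HHL in 50 mM sodium borate with 500 mM NaCl, pH 8.3, was added for 60 min at 37℃. Stopped with 1 M HCl; hippuric acid extracted into ethyl acetate, dried, redissolved in water, A228. 0.1% DMSO control. Lineweaver-Burk plots, mean ± SD of three determinations.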

[4] = tested on: EAhy926 cells; test: Cell viability, MTT assay; assay type: cell-based, human
Outline: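 EAhy926 cells grown in DMEM with 10% heat-inactivated calf serum, penicillin and streptomycin at 37℃, 5% CO2. Seeded at 1.0 × 10^5 cells/ml, held 16 h, then exposed 24 h to a range of test compound concentrations in 0.1% DMSO. MTT (2 mg/ml stock) added for 4 h; formazan dissolved in DMSO, A540. Viability as % of 0.1% DMSO control; mean ± SD of three determinations.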

For `Oc1cc(O)cc(Oc2c(O)cc(O)c3c2Oc2c(O)cc(Oc4c(O)cc(Oc5c(O)cc(O)c6c5Oc5c(O)cc(O)cc5O6)cc4O)cc2O3)c1` [Dieckol, dieckol], the “Concentrations with inducible effect on the production of NO” value [1] is given as “higher than 0.27 mM”, the Glycosidase inhibition mode [2] is given as “non-competitive inhibitor” and the ACE inhibition mode [3] is given as “non-competitive inhibitor”. The Cytotoxic effect [4] was “no cytotoxic effect” and the “Survival rate of cells” value ([4]; 24 h, all of the concentrations used) was “higher than 95%”.
